Source: ChEMBL document CHEMBL4033795, “Design, Synthesis, and Structure-Activity Relationship Study of 2-Oxo-3,4-dihydropyrimido[4,5- d]pyrimidines as New Colony Stimulating Factor 1 Receptor (CSF1R) Kinase Inhibitors” (J Med Chem, 2018)

How the values were obtained:
[1] = species on record: Homo sapiens; experiment: Selectivity ratio of IC50 for recombinant human PDGFRbeta expressed in baculovirus to IC50 for recombinant human His-tagged CSF1R cytoplasmic domain (538 to 910 residues) expressed in baculovirus
[2] = biological target: Epidermal growth factor receptor (Homo sapiens, UniProt P00533); experiment: Inhibition of recombinant human wild type GST-tagged EGFR cytoplasmic domain (668 to 1210 residues) expressed in baculovirus using tyr4 peptide as substrate after 1 hr by FRET-based Z'-Lyte assay
[3] = Cmax in Sprague-Dawley rat at 25 mg/kg administered via oral gavage measured up to 72 hrs by LC/MS analysis; format: ADME, organism-based; design: dose 25 mg/kg, route oral; settings: in vivo
Procedure, shortened: (§1)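 Male Sprague-Dawley rats, 4–6 weeks old, acclimatised 1 week, were dosed iv at 5 mg/kg or by oral gavage at 25 mg/kg. Vehicle was 2% DMSO, 4% EtOH, 4% castor oil, 90% H2O. Blood was drawn by orbital sinus puncture from 2 min to 72 h into heparinized tubes. Plasma was assayed by LC/MS with propranolol as internal standard. Three animals per group.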

[4] = biological target: Vascular endothelial growth factor receptor 2 (Homo sapiens) (UniProt P35968); experiment: Inhibition of human KDR (R787 to P1253 residues) expressed in mammalian expression system at 100 nM by KINOMEscan assay relative to control
[5] = biological target: Proto-oncogene tyrosine-protein kinase receptor Ret (Homo sapiens) (UniProt P07949); experiment: Inhibition of human RET (E713 to D1014 residues) expressed in bacterial expression system at 100 nM by KINOMEscan assay relative to control
[6] = species on record: Homo sapiens; experiment: Selectivity ratio of IC50 for recombinant cytoplasmic human GST-tagged PDGFRalpha expressed in baculovirus to IC50 for recombinant human His-tagged CSF1R cytoplasmic domain (538 to 910 residues) expressed in baculovirus
[7] = system: RAW264.7; experiment: Inhibition of protumorigenic potential of mouse RAW264.7 cells assessed as abrogation of human LNCAP cell growth enhancement of macrophages co-cultured for 48 hrs by CCK8 assay; format: functional, cell-based
Procedure, shortened: (§2)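 LNCaP cells, (2−4) × 10^5, were seeded in the lower transwell chamber. After 2 h, (1−2) × 10^6 RAW264.7 cells were added in a 0.4 μm insert. Compound at 0.016–2.0 μM was added to the top chamber and cells were cocultured 48 h at 37 °C. LNCaP cells were then imaged and counted by CCK8. Run three times, each in triplicate.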

[8] = biological target: T1, Macrophage colony-stimulating factor 1 receptor (Mus musculus) (UniProt P09581); experiment: Inhibition of CSF1R in mouse RAW264.7 cells assessed as suppression of AKT phosphorylation preincubated for 6 hrs followed by CSF1 stimulation for 20 mins by Western blot analysis; format: cell-based
T1 sequence (whole entry): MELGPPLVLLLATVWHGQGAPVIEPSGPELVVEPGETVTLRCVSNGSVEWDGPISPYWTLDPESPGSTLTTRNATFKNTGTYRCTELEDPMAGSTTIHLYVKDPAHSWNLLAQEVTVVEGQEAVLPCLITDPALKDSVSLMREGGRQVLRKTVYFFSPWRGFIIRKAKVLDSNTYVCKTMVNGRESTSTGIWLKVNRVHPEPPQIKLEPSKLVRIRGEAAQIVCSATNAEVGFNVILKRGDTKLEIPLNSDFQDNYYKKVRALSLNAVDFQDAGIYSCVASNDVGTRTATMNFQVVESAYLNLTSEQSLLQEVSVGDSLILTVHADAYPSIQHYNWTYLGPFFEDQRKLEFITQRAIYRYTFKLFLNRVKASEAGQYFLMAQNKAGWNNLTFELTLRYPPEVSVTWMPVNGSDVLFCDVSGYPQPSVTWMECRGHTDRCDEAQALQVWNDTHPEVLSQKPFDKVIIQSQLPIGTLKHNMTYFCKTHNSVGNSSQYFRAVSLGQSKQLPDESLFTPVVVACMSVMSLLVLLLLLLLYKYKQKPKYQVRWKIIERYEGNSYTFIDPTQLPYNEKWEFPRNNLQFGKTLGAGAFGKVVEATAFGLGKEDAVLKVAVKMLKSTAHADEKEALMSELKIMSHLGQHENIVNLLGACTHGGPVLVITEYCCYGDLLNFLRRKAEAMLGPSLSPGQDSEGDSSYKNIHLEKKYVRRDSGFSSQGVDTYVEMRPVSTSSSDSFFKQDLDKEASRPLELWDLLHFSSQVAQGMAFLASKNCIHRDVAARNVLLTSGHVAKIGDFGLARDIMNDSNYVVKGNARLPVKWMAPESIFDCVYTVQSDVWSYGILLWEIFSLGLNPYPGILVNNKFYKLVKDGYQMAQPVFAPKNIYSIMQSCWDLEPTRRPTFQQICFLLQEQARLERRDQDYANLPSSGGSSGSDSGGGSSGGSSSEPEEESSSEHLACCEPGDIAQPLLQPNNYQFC
Procedure, shortened: (§3)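 RAW264.7 cells were seeded, incubated overnight and treated 6 h with graded compound concentrations, then stimulated 20 min with CSF-1 (50 ng/mL). Lysates were run on 8−12% SDS-PAGE and immunoblotted for p-CSF1R (Tyr723), CSF1R, p-AKT, AKT and GAPDH. Bands were quantified and normalized to GAPDH. Mean ± SEM of at least three experiments.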

[9] = biological target: Fibroblast growth factor receptor 2 (Homo sapiens, UniProt P21802); experiment: Inhibition of cytoplasmic recombinant human His-tagged FGFR2 (403 to 822 residues) expressed in baculovirus using tyr4 peptide as substrate after 1 hr by FRET-based Z'-Lyte assay
[10] = system: RAW264.7; experiment: Inhibition of protumorigenic potential of mouse RAW264.7 cells assessed as abrogation of human LNCAP cell growth enhancement of macrophages at 0.016 uM co-cultured for 48 hrs by CCK8 assay relative to control; format: functional; settings: RAW264.7, 48 h; procedure, shortened: as §2
[11] = system: RAW264.7; experiment: Downregulation of ARG1 mRNA expression in mouse RAW264.7 cells after 48 hrs by qRT-PCR analysis relative to DMSO; format: functional, cell-based
Procedure, shortened: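 RAW264.7 macrophages were treated 48 h with compound at 0.08, 0.4 or 2.0 μM, or DMSO vehicle. Total RNA was extracted with TRIzol and transcripts were quantified by qRT-PCR using gene-specific primers. Run three times, each in triplicate.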

[12] = biological target: Mast/stem cell growth factor receptor Kit (Homo sapiens, UniProt P10721); experiment: Inhibition of recombinant cytoplasmic human His-tagged KIT expressed in baculovirus using […] peptide as substrate after 1 hr by FRET-based Z'-Lyte assay
[13] = system: Rattus norvegicus; experiment: AUC (0 to infinity) in Sprague-Dawley rat at 25 mg/kg administered via oral gavage measured up to 72 hrs by LC/MS analysis; format: ADME, organism-based; design: dose 25 mg/kg, route oral, time infinity; settings: in vivo; procedure, shortened: as §1
[14] = species on record: Homo sapiens; experiment: Selectivity ratio of IC50 for recombinant cytoplasmic human His-tagged KIT expressed in baculovirus to IC50 for recombinant human His-tagged CSF1R cytoplasmic domain (538 to 910 residues) expressed in baculovirus
[15] = biological target: T1, Macrophage colony-stimulating factor 1 receptor (Mus musculus); experiment: Inhibition of CSF1R phosphorylation in mouse RAW264.7 cells preincubated for 6 hrs followed by CSF1 stimulation for 20 mins by Western blot analysis; format: cell-based; procedure, shortened: as §3

Chain of Mast/stem cell growth factor receptor Kit (P10721 whole entry): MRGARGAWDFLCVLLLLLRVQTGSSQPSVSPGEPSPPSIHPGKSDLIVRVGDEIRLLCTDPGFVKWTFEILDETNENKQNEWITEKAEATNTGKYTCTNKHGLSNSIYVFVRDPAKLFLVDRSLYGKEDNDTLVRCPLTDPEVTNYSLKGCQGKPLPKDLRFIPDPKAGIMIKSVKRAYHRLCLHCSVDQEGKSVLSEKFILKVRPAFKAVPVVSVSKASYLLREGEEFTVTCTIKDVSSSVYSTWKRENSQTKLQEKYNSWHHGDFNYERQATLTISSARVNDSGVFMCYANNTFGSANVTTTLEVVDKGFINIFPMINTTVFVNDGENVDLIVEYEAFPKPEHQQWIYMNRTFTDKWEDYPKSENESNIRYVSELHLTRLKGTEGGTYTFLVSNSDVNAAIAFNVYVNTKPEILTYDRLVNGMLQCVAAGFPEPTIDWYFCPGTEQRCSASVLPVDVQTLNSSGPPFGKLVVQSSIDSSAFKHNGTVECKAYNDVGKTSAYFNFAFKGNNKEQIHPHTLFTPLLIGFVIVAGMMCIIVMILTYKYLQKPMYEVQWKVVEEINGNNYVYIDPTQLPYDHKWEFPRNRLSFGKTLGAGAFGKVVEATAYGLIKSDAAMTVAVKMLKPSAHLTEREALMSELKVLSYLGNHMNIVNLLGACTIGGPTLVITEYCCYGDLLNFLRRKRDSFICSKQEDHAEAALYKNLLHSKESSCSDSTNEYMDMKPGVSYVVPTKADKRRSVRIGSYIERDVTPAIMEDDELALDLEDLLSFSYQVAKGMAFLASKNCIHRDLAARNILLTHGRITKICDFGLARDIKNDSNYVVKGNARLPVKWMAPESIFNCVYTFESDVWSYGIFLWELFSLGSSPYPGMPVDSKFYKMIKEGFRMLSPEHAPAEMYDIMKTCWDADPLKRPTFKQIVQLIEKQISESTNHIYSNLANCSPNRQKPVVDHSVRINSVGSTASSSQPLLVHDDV
Chain of Epidermal growth factor receptor (P00533 whole entry, the tested form may be a part): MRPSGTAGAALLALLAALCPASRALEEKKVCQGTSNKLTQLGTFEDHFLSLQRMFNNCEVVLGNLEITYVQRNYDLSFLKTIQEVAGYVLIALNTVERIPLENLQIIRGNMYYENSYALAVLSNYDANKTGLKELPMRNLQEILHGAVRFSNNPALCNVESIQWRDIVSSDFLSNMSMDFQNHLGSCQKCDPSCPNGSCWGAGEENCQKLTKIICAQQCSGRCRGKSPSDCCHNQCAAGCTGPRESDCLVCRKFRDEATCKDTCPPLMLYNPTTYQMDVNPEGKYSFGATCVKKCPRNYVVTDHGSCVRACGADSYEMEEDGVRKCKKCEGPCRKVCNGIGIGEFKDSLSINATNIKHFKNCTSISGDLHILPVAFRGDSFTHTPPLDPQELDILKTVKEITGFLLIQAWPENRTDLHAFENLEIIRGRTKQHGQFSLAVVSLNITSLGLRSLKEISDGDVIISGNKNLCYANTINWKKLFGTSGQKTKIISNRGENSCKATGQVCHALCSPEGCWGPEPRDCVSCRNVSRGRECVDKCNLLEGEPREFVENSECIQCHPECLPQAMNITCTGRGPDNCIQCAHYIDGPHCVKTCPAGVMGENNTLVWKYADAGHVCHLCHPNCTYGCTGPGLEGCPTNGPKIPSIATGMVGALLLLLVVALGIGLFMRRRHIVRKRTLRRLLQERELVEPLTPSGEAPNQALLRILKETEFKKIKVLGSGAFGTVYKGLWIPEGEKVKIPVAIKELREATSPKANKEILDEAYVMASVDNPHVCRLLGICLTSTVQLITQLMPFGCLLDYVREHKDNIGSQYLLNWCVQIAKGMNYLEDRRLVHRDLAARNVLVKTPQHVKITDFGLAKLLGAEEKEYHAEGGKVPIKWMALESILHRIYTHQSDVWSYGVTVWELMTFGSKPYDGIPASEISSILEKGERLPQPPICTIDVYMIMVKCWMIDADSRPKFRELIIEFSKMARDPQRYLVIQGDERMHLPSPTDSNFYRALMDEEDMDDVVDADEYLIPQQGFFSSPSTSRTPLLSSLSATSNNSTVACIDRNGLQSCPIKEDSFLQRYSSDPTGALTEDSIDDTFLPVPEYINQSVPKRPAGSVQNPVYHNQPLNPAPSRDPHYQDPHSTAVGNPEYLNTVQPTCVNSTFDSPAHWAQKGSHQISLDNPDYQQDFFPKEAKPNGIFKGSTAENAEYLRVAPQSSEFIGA
Chain of Proto-oncogene tyrosine-protein kinase receptor Ret (Homo sapiens) (P07949 whole entry, the tested form may be a part): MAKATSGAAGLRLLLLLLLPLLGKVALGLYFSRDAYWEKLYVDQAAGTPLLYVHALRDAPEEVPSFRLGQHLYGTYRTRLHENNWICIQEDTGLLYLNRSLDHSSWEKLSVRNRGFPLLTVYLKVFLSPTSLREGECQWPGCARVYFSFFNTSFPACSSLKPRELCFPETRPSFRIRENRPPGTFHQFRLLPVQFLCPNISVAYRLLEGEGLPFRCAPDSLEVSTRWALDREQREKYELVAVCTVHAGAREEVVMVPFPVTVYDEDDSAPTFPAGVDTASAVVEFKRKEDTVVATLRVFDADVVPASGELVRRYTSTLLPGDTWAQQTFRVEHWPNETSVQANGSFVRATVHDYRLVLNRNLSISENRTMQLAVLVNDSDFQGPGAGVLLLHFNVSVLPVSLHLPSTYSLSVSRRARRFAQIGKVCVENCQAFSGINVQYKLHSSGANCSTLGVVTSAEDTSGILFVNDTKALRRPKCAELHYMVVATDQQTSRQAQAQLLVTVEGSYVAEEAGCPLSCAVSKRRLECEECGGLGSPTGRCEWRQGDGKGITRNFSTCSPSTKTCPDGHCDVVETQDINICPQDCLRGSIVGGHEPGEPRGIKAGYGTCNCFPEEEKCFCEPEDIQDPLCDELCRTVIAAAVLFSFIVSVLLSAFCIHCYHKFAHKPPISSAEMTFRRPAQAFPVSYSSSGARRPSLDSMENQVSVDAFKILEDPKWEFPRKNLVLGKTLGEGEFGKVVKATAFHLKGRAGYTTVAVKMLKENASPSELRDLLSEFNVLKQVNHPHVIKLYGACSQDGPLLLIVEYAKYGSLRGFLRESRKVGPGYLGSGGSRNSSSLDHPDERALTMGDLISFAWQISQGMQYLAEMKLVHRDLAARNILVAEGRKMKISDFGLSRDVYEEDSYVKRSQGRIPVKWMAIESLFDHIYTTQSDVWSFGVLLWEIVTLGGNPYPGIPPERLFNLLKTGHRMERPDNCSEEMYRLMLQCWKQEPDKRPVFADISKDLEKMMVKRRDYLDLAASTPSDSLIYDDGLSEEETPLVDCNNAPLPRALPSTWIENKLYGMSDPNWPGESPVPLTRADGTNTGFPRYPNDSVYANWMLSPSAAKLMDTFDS
Chain of Vascular endothelial growth factor receptor 2 (Homo sapiens) (P35968 whole entry, the tested form may be a part): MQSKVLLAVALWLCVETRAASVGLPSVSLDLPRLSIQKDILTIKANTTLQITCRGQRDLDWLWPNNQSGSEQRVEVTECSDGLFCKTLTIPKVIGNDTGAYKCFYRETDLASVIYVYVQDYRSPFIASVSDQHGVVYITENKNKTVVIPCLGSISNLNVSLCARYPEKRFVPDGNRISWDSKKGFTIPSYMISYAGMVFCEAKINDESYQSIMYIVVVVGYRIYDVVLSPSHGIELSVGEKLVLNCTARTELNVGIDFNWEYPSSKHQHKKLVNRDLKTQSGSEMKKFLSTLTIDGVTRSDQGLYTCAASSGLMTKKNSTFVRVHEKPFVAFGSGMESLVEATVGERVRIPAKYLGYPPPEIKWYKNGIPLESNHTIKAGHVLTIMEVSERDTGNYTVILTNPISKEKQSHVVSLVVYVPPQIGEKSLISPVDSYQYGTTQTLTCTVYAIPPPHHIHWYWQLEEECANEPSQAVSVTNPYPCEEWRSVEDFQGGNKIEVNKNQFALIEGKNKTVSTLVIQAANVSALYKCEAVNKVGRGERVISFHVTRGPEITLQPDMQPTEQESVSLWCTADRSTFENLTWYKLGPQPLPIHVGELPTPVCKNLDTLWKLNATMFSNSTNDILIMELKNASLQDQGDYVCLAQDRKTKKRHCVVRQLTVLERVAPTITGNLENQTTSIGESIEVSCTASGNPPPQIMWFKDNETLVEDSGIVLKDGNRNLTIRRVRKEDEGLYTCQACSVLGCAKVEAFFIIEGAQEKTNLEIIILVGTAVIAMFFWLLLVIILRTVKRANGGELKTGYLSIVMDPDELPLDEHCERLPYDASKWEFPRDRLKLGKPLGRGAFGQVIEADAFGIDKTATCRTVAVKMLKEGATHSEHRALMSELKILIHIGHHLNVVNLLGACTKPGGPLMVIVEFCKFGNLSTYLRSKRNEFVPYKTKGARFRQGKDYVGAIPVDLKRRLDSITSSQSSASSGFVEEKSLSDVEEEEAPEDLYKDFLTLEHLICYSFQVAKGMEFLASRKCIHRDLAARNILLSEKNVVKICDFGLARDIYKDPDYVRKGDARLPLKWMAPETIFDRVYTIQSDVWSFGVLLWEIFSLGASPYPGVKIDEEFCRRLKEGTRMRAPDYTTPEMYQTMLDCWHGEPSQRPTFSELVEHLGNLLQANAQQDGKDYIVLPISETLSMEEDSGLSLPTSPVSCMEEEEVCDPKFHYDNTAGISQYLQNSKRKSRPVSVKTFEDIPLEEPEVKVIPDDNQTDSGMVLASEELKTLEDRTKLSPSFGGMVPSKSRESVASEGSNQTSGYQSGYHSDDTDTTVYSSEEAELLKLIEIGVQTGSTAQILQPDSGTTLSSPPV

Structure (SMILES): CCC(=O)N1CC[C@H](N2C(=O)N(c3cc(OC)ccc3Cl)Cc3cnc(Nc4ccc(N5CCN(C6COC6)CC5)c(C)c4)nc32)C1
- Ratio IC50 [1]: 10 to 35
- IC50 [2]: 360 nM
- Cmax [3]: 2520 ng/mL
- inhibition [4]: > 90%
- inhibition [5]: > 90%
- Ratio IC50 [6]: 10 to 35
- inhibition [7]: Dose-dependent effect
- inhibition [8]: Dose-dependent effect
- IC50 [9]: 27 nM
- inhibition at 0.016 µM [10]: 63.4%
- Activity [11]: Dose-dependent effect
- IC50 [12]: 30 nM
- AUC [13]: 6462 ng·h/mL
- Ratio IC50 [14]: 10 to 35
- inhibition [15]: Dose-dependent effect
